Holding throughout (assay type): ADME, organism-based
Data set [1] deals with Mus musculus. Briefly: The biodistribution time for [131 I ]L-HML-NGA radioactivity after concomitant administration of [[131 I ]L-HML-NGA and [125 I ]MPH-NGA in mice. It is expressed as percent injected dose per kidney. The note with it: in vivo. The procedure, abridged:
(§1)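 Six-week-old male ddY mice were given one i.v. co-injection of a 131I/125I-labelled NGA pair, each diluted to 90 µg/mL protein in 0.1 M PBS pH 6.0 and mixed 1:1, giving 9 µg of each radioiodinated NGA per mouse. Groups of five were killed at 5, 15, 30 min, 1 h and 3 h. Organs were weighed and counted in a well counter. Values are % ID per organ, blood as % ID/g, mean (SD).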

For a further data set, the species on record is Homo sapiens. Briefly: The percent protein-bound radioactivity in NGAfractions following incubation of radioiodinated [131 I ]L-HML-NGA in human serum after 24 hours. The procedure, abridged:
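Conjugates were diluted to 0.5 mg/mL in 0.1 M PBS pH 6.0, and 20 µL was added to 230 µL of freshly prepared human serum. Samples were incubated at 37 °C and taken at 1, 3, 6 or 24 h. Protein-bound fraction (Rf 0) was separated from small metabolites (Rf 0.6-0.9) by paper chromatography in methanol-water 4:1. Protein-bound radioactivity was divided by the initial radiochemical purity. Values are mean (SD).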

The nature of data set [2]: Cumulative radioactivity exerted by [131 I ]L-HML-NGA in the urine at 24 hour postinjection of [131 I ]L-HML-NGA and [125 I ]MIH-NGA. The settings on record: in vivo. The procedure, abridged: (§2)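 Mice received one i.v. co-injection of the dual-isotope NGA mixture, 9 µg of each radioiodinated protein, and were housed in metabolic cages for 24 h. Cumulative urine and feces were collected and counted. Values are % injected dose, mean (SD) of five animals, with a Student's paired t-test between the two co-administered conjugates.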

The test system of data set [3] is Mus musculus. Briefly: The biodistribution time for [131 I ]L-HML-NGA radioactivity after concomitant administration of [131 I ]L-HML-NGA and [125 I ]MPH-NGA in mice. It is expressed as percent injected dose per gram of blood tissue. The settings on record: in vivo. The procedure, abridged:
as §1

The test system of data set [4] is Mus musculus. Description: The biodistribution time for [131 I ]L-HML-NGA radioactivity after concomitant administration of [131 I ]L-HML-NGA and [125 I ]L-HML-IT-NGA in mice. It is expressed as percent injected dose per stomach. The settings on record: in vivo. The procedure, abridged: as §1
Data set [5] is described as follows: Cumulative radioactivity exerted by [131 I ]L-HML-NGA in the feces at 24 hour postinjection of [131 I ]L-HML-NGA and [125 I ]D-HML-NGA. The settings on record: in vivo. The gist of the method:
as §2

Data set [6] has as its system Mus musculus. Briefly: The biodistribution time for [131 I ]L-HML-NGA radioactivity after concomitant administration of [[131 I ]L-HML-NGA and [125 I ]L-HML-IT-NGA in mice. It is expressed as percent injected dose per kidney. The settings on record: in vivo. The gist of the method:
as §1

A short description of data set [7]: Cumulative radioactivity exerted by [131 I ]L-HML-NGA in the feces at 24 hour postinjection of [131 I ]L-HML-NGA and [125 I ]HML-IT-NGA. The note with it: in vivo. The gist of the method:
as §2

The test system of data set [8] is Mus musculus. Description: The biodistribution time for [131 I ]L-HML-NGA radioactivity after concomitant administration of [131 I ]L-HML-NGA and [125 I ]MIH-NGA in mice. It is expressed as percent injected dose per neck. The note with it: in vivo. The gist of the method: as §1
In data set [9] the test system is Mus musculus. Description: The biodistribution time for [131 I ]L-HML-NGA radioactivity after concomitant administration of [131 I ]L-HML-NGA and [125 I ]MPH-NGA in mice. It is expressed as percent injected dose per neck. The settings on record: in vivo. The procedure, abridged: as §1
Data set [10] has as its system Mus musculus. Briefly: The biodistribution time for [131 I ]L-HML-NGA radioactivity after concomitant administration of [131 I ]L-HML-NGA and [125 I ]MIH-NGA in mice. It is expressed as percent injected dose per gram of blood tissue. The settings on record: in vivo. The procedure, abridged: as §1
Data set [11] deals with Mus musculus. Description: Biodistribution time for compound radioactivity after concomitant administration of compound and [125 I ]MIH-NGA in mice. It is expressed as % injected dose per liver. Values are mean(SD) of 5 animals for each experiment after 5 minutes. The settings on record: in vivo. The procedure, abridged:
as §1

Data set [12] deals with Mus musculus. Briefly: The biodistribution time for [131 I ]L-HML-NGA radioactivity after concomitant administration of [131 I ]L-HML-NGA and [125 I ]L-HML-IT-NGA in mice. It is expressed as percent injected dose per gram of blood tissue. The settings on record: in vivo. The gist of the method: as §1

Values joined by “and” are separate entries in the source; they are usually repeats but may differ in a detail not shown here. Equal values may be shown once.

On to `N[C@@H](CS)C(=O)SC1CC(=O)N(CCCC[C@H](NC(=O)CNC(=O)c2cccc([131I])c2)C(=O)O)C1=O` (stereo partly drawn), for which the Radioactivity in the data set on Mus musculus [1] was 0.76% and 5.3% and 2.3% and 0.31% and 0.13%; in the data set listed under Homo sapiens, 97.23%; in data set [2], 87.32%; in the data set with Mus musculus [3], 1.22% and 3.14% and 1.28% and 0.54% and 0.31%; with Mus musculus [4], 0.17% and 0.46% and 0.3% and 0.35%; in [5] it was 4.4%. The Radioactivity in the data set on Mus musculus [6] was 0.28% and 4.91% and 4.92% and 0.96% and 0.21%; in data set [7], 2.83%; with Mus musculus [8], 0.07% and 0.25% and 0.12% and 0.05% and 0.03%; in the data set on Mus musculus [9], 0.05% and 0.23% and 0.09% and 0.03%; in the data set with Mus musculus [10], 1.22% and 2.93% and 1.48% and 0.58% and 0.43%; with Mus musculus [11] it was 94.15%. In the data set on Mus musculus [12], the Radioactivity was 1.13% and 1.72% and 0.8% and 0.48%.

The values are drawn from ChEMBL document CHEMBL1130118, “A novel radioiodination reagent for protein radiopharmaceuticals with L-lysine as a plasma-stable metabolizable linkage to liberate m-iodohippuric acid after lysosomal proteolysis” (J Med Chem, 1997).
